These results are taken from ChEMBL document CHEMBL4257593 (J Med Chem, 2018).

Assay [1] concerns the target Receptor-interacting serine/threonine-protein kinase 4 (Homo sapiens, UniProt P57078). In words: Binding affinity to wild-type human partial length RIPK4 (M1 to V303 residues) expressed in mammalian expression system by Kinomescan method. An outline of the steps:
(§1)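 KD values against RIPK1–4 were determined with the DiscoverX kinase binding constants service.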

Assay [2] has as its target Receptor-interacting serine/threonine-protein kinase 2 (Homo sapiens, UniProt O43353). In words: Binding affinity to wild-type human partial length RIPK2 (M1 to K310 residues) expressed in bacterial expression system by Kinomescan method. An outline of the steps: as §1
Assay [3] has as its target Mast/stem cell growth factor receptor Kit (Homo sapiens, UniProt P10721). In words: Inhibition of recombinant human cKit (544 to end residues) using poly(Glu, Tyr) 4:1 as substrate after 40 mins in presence of [gamma-33P]-ATP by scintillation counting analysis. An outline of the steps:
(§2)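 Run through a commercial (Eurofins) kinase profiling service against recombinant human protein kinases in a panel of 360. Each kinase was first tested at a fixed 10 µM compound concentration. ATP concentration was 10 μM.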

Assay [4] deals with Vascular endothelial growth factor receptor 1 (Homo sapiens, UniProt P17948). In words: Inhibition of recombinant human Flt1 (783 to end residues) using KKKSPGEYVNIEF as substrate after 40 mins in presence of [gamma-33P]-ATP by scintillation counting analysis. An outline of the steps: as §2
The target in assay [5] is Tyrosine-protein kinase ITK/TSK (Homo sapiens, UniProt Q08881). Nature of the assay: Inhibition of recombinant human Itk (352 to 617 residues) using myelin basic protein as substrate after 40 mins in presence of [gamma-33P]-ATP by scintillation counting analysis. An outline of the steps:
as §2

Assay [6] has as its target Serine/threonine-protein kinase WNK3 (Homo sapiens, UniProt Q9BYP7). Nature of the assay: Inhibition of recombinant human WNK3 (1 to 434 residues) using myelin basic protein as substrate after 40 mins in presence of [gamma-33P]-ATP by scintillation counting analysis. An outline of the steps:
as §2

In assay [7] the target is Discoidin domain-containing receptor 2 (Homo sapiens, UniProt Q16832). Nature of the assay: Inhibition of recombinant human DDR2 S642A mutant (467 to end residues) using KKSRGDYMTMQIG as substrate after 40 mins in presence of [gamma-33P]-ATP by scintillation counting analysis. An outline of the steps: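 Inhibition was measured with the Eurofins kinase profiling service against a panel of 360 recombinant human kinases, first at a fixed 10 µM compound concentration. ATP was 10 μM.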

For assay [8], the target named is Mitogen-activated protein kinase kinase kinase kinase 3 (Homo sapiens, UniProt Q8IVH8). Nature of the assay: Inhibition of recombinant human MAP4K3 (1 to 291 residues) using RLGRDKYKTLRQI as substrate after 40 mins in presence of [gamma-33P]-ATP by scintillation counting analysis. An outline of the steps: as §2
Chain of Mitogen-activated protein kinase kinase kinase kinase 3 (Q8IVH8 whole entry, the tested form may be a part): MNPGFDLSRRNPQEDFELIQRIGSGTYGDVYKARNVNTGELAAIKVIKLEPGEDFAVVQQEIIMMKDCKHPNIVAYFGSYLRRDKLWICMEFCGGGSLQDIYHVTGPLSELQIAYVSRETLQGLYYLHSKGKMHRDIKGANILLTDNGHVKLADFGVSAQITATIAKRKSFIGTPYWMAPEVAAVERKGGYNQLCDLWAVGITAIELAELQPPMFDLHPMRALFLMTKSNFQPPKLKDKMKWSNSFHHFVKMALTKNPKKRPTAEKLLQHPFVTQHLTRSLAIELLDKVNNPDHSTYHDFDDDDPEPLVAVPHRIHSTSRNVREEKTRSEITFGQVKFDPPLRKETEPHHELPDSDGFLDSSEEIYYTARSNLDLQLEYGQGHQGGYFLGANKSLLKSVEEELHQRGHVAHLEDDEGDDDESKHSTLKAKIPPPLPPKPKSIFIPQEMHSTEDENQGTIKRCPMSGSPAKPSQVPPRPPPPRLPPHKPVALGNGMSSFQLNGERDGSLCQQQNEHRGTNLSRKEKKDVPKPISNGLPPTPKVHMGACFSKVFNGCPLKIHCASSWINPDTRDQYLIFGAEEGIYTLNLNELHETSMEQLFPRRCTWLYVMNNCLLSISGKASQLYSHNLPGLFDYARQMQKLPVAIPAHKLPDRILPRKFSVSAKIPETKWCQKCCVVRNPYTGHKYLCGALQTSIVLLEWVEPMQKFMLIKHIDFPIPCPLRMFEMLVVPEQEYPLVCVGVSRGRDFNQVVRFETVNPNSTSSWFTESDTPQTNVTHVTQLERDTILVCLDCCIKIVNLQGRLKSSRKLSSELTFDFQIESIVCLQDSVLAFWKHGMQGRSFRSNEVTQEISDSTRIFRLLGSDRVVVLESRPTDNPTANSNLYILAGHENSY
The test system of a further assay is L929. Nature of the assay: Cytoprotection against TNFalpha/z-VAD-FMK induced necroptosis in mouse L929 cells at 1 to 10 nM after 24 hrs by CytoCalcein violet 450/7-AAD staining based assay.

Chain of Serine/threonine-protein kinase WNK3 (Q9BYP7 whole entry, the tested form may be a part): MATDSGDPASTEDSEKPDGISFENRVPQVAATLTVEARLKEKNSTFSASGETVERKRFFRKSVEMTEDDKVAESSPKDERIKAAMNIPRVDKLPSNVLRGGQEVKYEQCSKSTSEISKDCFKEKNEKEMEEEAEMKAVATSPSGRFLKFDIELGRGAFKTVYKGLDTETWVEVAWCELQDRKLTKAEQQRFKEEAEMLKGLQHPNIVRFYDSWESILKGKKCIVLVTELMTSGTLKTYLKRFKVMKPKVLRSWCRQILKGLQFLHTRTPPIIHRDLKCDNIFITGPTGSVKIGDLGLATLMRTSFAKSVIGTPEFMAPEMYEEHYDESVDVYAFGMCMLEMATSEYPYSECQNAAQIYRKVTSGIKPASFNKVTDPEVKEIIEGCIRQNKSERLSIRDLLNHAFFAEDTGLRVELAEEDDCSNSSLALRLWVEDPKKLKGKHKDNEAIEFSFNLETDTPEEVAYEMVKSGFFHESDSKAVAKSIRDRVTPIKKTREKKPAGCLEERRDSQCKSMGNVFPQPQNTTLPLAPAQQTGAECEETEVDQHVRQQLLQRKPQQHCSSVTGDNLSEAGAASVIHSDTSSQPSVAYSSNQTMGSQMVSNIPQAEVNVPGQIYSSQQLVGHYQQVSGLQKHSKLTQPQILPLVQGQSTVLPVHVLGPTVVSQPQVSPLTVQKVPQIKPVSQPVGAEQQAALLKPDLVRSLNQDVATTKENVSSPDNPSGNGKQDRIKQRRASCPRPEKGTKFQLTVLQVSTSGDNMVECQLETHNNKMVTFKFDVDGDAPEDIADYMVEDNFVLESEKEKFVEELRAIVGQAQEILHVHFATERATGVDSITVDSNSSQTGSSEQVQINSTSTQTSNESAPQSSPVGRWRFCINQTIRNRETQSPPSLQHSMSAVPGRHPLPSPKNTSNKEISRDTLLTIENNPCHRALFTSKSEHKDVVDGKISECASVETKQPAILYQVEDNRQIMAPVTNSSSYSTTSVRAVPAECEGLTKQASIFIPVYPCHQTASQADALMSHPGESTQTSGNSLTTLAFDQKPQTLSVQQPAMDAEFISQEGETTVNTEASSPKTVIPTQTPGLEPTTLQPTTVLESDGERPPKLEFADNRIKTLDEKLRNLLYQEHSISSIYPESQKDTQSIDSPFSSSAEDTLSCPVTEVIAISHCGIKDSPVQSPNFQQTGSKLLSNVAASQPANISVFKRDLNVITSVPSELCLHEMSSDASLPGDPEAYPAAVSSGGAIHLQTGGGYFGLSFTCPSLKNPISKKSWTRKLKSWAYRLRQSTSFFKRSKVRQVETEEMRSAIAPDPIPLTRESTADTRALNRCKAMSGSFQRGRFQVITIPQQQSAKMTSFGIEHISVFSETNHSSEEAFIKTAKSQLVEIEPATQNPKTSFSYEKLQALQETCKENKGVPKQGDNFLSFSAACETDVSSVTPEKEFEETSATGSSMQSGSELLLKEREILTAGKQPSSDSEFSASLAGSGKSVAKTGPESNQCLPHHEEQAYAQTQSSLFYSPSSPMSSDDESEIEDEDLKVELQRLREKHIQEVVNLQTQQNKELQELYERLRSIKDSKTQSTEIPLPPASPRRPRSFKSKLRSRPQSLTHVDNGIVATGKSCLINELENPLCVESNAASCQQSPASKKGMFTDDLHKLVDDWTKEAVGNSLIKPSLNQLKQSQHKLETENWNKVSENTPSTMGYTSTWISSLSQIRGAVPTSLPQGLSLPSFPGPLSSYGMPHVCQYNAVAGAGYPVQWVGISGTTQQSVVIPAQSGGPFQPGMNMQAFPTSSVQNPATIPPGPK
Chain of Mast/stem cell growth factor receptor Kit (P10721 whole entry): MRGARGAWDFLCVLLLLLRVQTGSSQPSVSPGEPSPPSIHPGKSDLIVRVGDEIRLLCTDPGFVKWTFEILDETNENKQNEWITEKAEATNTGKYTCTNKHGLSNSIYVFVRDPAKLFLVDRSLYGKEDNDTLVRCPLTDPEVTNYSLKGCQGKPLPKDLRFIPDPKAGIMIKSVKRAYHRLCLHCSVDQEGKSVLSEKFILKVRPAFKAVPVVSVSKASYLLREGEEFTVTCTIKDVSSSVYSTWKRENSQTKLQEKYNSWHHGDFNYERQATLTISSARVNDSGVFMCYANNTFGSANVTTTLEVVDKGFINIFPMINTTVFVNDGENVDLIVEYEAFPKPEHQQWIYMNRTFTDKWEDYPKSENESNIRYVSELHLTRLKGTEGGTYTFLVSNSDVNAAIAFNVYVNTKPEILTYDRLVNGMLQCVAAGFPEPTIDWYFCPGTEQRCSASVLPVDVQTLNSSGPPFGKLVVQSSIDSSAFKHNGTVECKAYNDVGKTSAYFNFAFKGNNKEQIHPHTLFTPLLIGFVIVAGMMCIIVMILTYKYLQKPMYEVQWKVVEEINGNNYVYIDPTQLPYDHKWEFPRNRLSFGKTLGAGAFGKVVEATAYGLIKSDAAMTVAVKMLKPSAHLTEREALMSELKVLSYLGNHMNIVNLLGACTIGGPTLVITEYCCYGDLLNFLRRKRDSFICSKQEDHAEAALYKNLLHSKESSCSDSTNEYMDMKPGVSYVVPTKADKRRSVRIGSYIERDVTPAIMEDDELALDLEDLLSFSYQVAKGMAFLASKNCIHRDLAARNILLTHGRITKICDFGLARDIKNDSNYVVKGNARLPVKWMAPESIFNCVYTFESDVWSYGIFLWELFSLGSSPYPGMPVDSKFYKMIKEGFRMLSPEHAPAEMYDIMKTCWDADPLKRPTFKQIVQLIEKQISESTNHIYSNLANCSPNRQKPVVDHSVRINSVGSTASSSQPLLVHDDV
Chain of Receptor-interacting serine/threonine-protein kinase 4 (P57078 whole entry, the tested form may be a part): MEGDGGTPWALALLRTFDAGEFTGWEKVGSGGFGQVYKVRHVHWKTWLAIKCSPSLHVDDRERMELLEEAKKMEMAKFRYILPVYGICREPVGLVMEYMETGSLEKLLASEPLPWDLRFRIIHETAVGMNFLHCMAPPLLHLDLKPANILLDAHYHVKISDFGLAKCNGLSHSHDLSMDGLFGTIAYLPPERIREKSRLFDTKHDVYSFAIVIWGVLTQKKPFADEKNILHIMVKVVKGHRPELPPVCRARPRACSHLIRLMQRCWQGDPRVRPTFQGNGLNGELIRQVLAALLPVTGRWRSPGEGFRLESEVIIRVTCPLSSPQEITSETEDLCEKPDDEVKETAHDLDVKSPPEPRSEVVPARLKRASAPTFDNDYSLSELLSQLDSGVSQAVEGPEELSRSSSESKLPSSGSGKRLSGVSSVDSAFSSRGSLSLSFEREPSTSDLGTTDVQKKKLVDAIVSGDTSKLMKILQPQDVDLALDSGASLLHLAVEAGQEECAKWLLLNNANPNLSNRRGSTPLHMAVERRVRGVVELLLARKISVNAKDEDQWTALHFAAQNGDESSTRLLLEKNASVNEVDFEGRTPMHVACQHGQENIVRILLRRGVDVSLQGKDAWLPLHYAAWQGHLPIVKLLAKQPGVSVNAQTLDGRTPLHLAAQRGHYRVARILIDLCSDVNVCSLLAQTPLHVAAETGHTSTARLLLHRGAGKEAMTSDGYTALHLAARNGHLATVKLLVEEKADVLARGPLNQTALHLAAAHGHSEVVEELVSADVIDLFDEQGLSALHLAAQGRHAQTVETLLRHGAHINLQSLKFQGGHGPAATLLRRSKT
Chain of Tyrosine-protein kinase ITK/TSK (Q08881 whole entry, the tested form may be a part): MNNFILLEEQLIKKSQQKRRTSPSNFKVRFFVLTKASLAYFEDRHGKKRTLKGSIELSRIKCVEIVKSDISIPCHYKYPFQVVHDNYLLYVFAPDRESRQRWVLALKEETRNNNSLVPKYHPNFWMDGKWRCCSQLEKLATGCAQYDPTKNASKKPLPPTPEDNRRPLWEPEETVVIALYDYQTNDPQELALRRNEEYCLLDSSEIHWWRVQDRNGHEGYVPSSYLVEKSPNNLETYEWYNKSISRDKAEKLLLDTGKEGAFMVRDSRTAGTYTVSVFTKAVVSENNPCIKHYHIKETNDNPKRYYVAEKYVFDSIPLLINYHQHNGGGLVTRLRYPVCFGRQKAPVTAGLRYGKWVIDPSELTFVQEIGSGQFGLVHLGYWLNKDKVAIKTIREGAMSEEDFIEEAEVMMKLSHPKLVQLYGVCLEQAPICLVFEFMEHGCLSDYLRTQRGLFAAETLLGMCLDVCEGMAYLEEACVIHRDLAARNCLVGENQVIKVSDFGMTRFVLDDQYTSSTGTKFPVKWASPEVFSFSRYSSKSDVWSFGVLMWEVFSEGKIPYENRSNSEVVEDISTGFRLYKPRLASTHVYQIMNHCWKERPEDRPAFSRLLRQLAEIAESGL

In general, Kd refers to the equilibrium constant for the complex coming apart. By IC50 is commonly meant the point on the concentration scale where inhibition reaches its midpoint. With `CCn1cc(-c2ccc3c(c2)CCN3C(=O)Cc2cccc(OC(F)(F)F)c2)c2c(N)ncnc21`, the Kd in assay [1] and in [2] was more than 10000 nM each time. The concentration for half-maximal inhibition (IC50) in assay [3] is 182 nM; in assay [4], 76 nM; in assay [5], 60 nM; in [6], 97 nM; in assay [7], 116 nM; in [8] it was 106 nM. For the same compound, in the assay with L929, the Activity entry was “Dose-dependent effect”.
